Experimental data gathered from unrelated publications.
Lines come from different studies, so protocols differ.
Adra1a: Alpha-1A adrenergic receptor (Adra1a, Rattus norvegicus, UniProt P43140)
CTSB: Cathepsin B (CTSB, Homo sapiens, UniProt P07858)
SIRT6: NAD-dependent protein deacylase sirtuin-6 (SIRT6, Homo sapiens, UniProt Q8N6T7)
SCN5A: Sodium channel protein type 5 subunit alpha (SCN5A, Homo sapiens, UniProt Q14524)
Plasmepsin II: Plasmepsin II (Plasmodium falciparum, UniProt P46925)
CCR5: C-C chemokine receptor type 5 (CCR5, Homo sapiens, UniProt P51681)
CCR2: C-C chemokine receptor type 2 (CCR2, Homo sapiens, UniProt P41597)

CCN(Cc1ccccc1C(F)(F)F)C(=O)C1CCN(S(=O)(=O)c2ccc3[nH]ncc3c2)CC1  inhibition (Adra1a; ligand displacement, radioligand; 10 µM): 12%
CSSc1ccccc1C(=O)O  inhibition (CTSB; enzyme activity, inhibitor, fluorescence; 20 µM): 100%
CC(C)(C)c1ccc(CONC(=O)c2ccc(C(N)=O)cc2)cc1  inhibition (SIRT6; enzyme activity, inhibitor, fluorescence; 100 µM): 95.1%
Cc1ccc(CNC(=O)[C@H](CCc2ccccc2)NC(=O)[C@H](CCc2ccccc2)NC(=O)[C@H](CCc2ccccc2)NC(=O)c2cnc(C)cn2)cc1  inhibition (CTSB; enzyme activity, inhibitor; 100 µM): -15%
N=c1n(CCN2CCCCC2)c2ccccc2n1CC(O)c1cccc(Br)c1 (stereo not drawn)  inhibition (SCN5A; ion current, inhibitor, patch clamp; CHO; 10 µM): 66%
CC/C(=N\NC(=O)NCc1cccc(O)c1)c1ccc(O)c(C)c1O  inhibition (ALK tyrosine kinase receptor (ALK, Homo sapiens, UniProt Q9UM73, L1196M); enzyme activity, inhibitor; 0.1 µM): 3%
O=[N+]([O-])c1ccc(N2CCN(CCC(O)c3csc4ccc(F)cc34)CC2)c(C(F)(F)F)c1 (stereo not drawn)  inhibition (Plasmepsin II; enzyme activity, inhibitor; 5 µM): 13%
C=CCC1(/C=C(\C)C=C)SC(=O)C(CC)=C1O (racemic)  inhibition (Nicotinamide N-methyltransferase (NNMT, Homo sapiens, UniProt P40261); enzyme activity, inhibitor; 10 µM): ~35%
C/C(=C\C(=O)OCCCCCCCCC(=O)O)C[C@@H]1OC[C@H](C[C@@H]2O[C@H]2[C@@H](C)[C@H](C)O)[C@@H](O)[C@H]1O  inhibition (CCR5; calcium signal, antagonist; U87/CD4/CCR5; 0.8 µM): 52%
CCCCCCCCCCCCNC(=S)NCCCC[C@H](NS(C)(=O)=O)C(=O)N[C@@H](C)C(=O)N[C@@H](CCCNC(=N)N)C(N)=O  inhibition (SIRT6; enzyme activity, inhibitor; 10 µM): 30%
COc1cc2c3c(c1OCc1ccc(Br)cc1)-c1cc4c(cc1CC3N(C)CC2c1ccccc1)OCO4 (stereo not drawn)  inhibition (5-hydroxytryptamine receptor 7 (HTR7, Homo sapiens, UniProt P34969); ligand displacement, radioligand; 10 µM): -22.6%
OCc1cc(C(O)CNCCCCCCOCCCCc2ccccc2)ccc1O (stereo not drawn)  inhibition (CCR5; calcium signal, antagonist; U87/CD4/CCR5; 100 µM): 60%
O=C(c1ccc(F)cc1)N(Cc1ccccc1)C1CCCCC1  inhibition (Platelet-activating factor receptor (PTAFR, Homo sapiens, UniProt P25105); cell-free assay; 10 µM): 6%
CN1CC(Oc2cnc(C#N)cc2-c2ccn3nc(NC(=O)C4CC4)cc3c2)C1  inhibition ([Pyruvate dehydrogenase (acetyl-transferring)] kinase isozyme 4, mitochondrial (PDK4, Homo sapiens, UniProt Q16654); enzyme activity, inhibitor; 1 µM): 2%
O=[N+]([O-])c1ccc(N2CCC(NCCC(O)c3ccc(F)c4ccccc34)CC2)c(C(F)(F)F)c1 (stereo not drawn)  inhibition (Plasmepsin II; enzyme activity, inhibitor; 5 µM): 9%
NC(=O)c1ccc(C(=O)NOCc2ccc(Sc3cc(Cl)cc(Cl)c3)c(C(F)(F)F)c2)cc1  inhibition (SIRT6; enzyme activity, inhibitor, fluorescence; 100 µM): 100%
O=C(NCCNC(=O)c1n[nH]c(=O)c2ccccc12)c1cccc(CN2C(=O)CNC2=O)c1  inhibition (Poly [ADP-ribose] polymerase 2 (PARP2, Homo sapiens, UniProt Q9UGN5); enzyme activity, inhibitor; 0.5 µM): ~50%
OC(CCN1CCN(c2ccc(C(F)(F)F)cc2)CC1)c1csc2ccc(F)cc12 (stereo not drawn)  inhibition (Plasmepsin II; enzyme activity, inhibitor; 5 µM): 0%
NC(=O)c1ccc(C(=O)NOCc2ccc(-n3cccn3)cc2)cc1  inhibition (SIRT6; enzyme activity, inhibitor, fluorescence; 100 µM): 91.8%
CCCNc1nc2ccccc2n1Cc1ccc(Cl)cc1  inhibition (5-hydroxytryptamine receptor 6 (HTR6, Homo sapiens, UniProt P50406); ligand displacement; 10 µM): 36.6%
O=C(NOCc1ccc(C(F)(F)F)cc1)c1ccc(-c2nn[nH]n2)cc1  inhibition (SIRT6; enzyme activity, inhibitor, fluorescence; 100 µM): 4.2%
O=c1c2ccccc2c(Cc2ccc(Cl)cc2)nn1C1CCCNCC1 (stereo not drawn)  inhibition (SCN5A; ion current, inhibitor, patch clamp; CHO; 10 µM): 62%
NC(=O)c1ccc(C(=O)NOCc2ccc3sc4ccccc4c3c2)cc1  inhibition (SIRT6; enzyme activity, inhibitor, fluorescence; 100 µM): 96.2%
CN(Cc1ccc(NC(=O)C2=Cc3cc(-c4ccc(OCCCCCO)cc4)ccc3CCC2)cc1)C1CCOCC1  inhibition (CCR2; ligand displacement, radioligand; 1 µM, cell membranes): 53%
COc1cccc(Sc2ccc(CONC(=O)c3ccc(C(N)=O)cc3)cc2C(F)(F)F)c1  inhibition (SIRT6; enzyme activity, inhibitor, fluorescence; 100 µM): 100%
Ic1cccc2cnccc12  inhibition (Protein mono-ADP-ribosyltransferase PARP14 (PARP14, Homo sapiens, UniProt Q460N5); enzyme activity, inhibitor; 10 µM): 7%
NC(=S)c1ccc(C(=O)NOCc2ccc(C(F)(F)F)cc2)cc1  inhibition (SIRT6; enzyme activity, inhibitor, fluorescence; 100 µM): 89.2%
CN(Cc1ccc(NC(=O)C2=Cc3cc(-c4ccc(OCCCF)cc4)ccc3CCC2)cc1)C1CCOCC1  inhibition (CCR2; ligand displacement, radioligand; 1 µM, cell membranes): 48%
COc1ccccc1CONC(=O)c1ccc(C(N)=O)cc1  inhibition (SIRT6; enzyme activity, inhibitor, fluorescence; 100 µM): 60.5%
O=C(Nc1ccc(S(=O)(=O)N2CCC(Cl)CC2)cc1)c1ccc([N+](=O)[O-])o1  inhibition (Adra1a; ligand displacement, radioligand; 10 µM): 19%
